For one test, the target named is T1, Coagulation factor VII (Homo sapiens, UniProt P08709).
T1 sequence (P08709 whole entry): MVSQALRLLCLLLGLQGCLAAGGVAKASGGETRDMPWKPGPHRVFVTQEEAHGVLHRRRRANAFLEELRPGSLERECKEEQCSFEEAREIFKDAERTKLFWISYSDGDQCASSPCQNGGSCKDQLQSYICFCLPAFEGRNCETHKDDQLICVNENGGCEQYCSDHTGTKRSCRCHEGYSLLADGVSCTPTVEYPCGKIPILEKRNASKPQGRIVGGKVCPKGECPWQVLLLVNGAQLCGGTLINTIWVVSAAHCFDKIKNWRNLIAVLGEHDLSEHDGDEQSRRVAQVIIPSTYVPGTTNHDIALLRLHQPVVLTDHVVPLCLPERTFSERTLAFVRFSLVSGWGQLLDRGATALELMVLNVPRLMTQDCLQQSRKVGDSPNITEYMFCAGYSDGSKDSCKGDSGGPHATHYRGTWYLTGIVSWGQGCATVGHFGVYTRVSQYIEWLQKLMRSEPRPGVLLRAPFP
Description: Inhibitory activity against coagulation factor VII was determined.

Another test concerns the target Coagulation factor X (Homo sapiens, UniProt P00742). Description: Inhibitory activity against coagulation factor X was determined. A digest of the protocol:
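Human factor Xa at 0.3 nM with 0.15 mM S-2765 in 50 mM Tris-HCl pH 8.0, 100 mM NaCl, 0.1% BSA. A405 background was read immediately, then hydrolysis rate (p-nitroaniline release at 405 nm) after 60 min at room temperature. Seven concentrations in duplicate; % inhibition vs control; IC50 by four-parameter logistic fit.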

The subject of another test is Thrombin (Homo sapiens). The test can be described thus: Inhibitory activity against thrombin was determined at a concentration of 30 uM.

A value given as a limit tells only on which side of the number the result lay.

Chain of Coagulation factor X (P00742 41-179 limits assumed): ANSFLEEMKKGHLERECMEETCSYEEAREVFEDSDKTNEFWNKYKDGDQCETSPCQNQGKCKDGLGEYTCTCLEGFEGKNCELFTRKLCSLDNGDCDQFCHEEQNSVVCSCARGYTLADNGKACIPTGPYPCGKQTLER
Chain of Coagulation factor X (P00742 235-488 limits assumed): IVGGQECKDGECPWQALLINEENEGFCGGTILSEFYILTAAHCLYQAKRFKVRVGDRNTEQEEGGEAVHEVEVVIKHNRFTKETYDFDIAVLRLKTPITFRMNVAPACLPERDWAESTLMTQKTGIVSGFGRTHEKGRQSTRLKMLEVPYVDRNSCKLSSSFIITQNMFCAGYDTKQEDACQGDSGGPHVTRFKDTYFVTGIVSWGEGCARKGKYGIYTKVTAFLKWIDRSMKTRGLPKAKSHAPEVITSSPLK

Take `O=C(NCC1CCNCC1)c1cc(NS(=O)(=O)Cc2ccccc2)ccc1Sc1ccccc1`: the IC50 at Coagulation factor VII is greater than 30 µM.

`N=C(N)c1ccc(CNC(=O)Cc2c(F)ccc(NCCc3ccccc3)c2F)cc1` yielded an IC50 at Coagulation factor X greater than 30 µM.

In the case of `O=C(Cc1c(F)ccc(NS(=O)(=O)Cc2ccccc2)c1F)NCc1ccncc1`, the IC50 at Coagulation factor VII is greater than 30 µM.

Turning to `O=C(NCc1ccncc1)c1cc(NS(=O)(=O)Cc2ccccc2)ccc1Sc1ccccc1`, the IC50 at Coagulation factor VII and against Coagulation factor X was greater than 30 µM each time.

`O=C(Cc1c(F)ccc(NS(=O)(=O)Cc2ccccc2)c1F)NCC1CCNCC1`: the IC50 against Coagulation factor VII and at Coagulation factor X was greater than 30 µM in each case.

As for `O=C(Cc1c(F)ccc(NS(=O)(=O)Cc2ccccc2)c1F)NCCCn1ccnc1`, the IC50 against Coagulation factor VII and against Coagulation factor X was greater than 30 µM each time.

At Coagulation factor X, `N=C(N)c1ccc(CNC(=O)Cc2c(-c3ccccc3)ccc(NCCc3ccccc3)c2F)cc1` returned an IC50 greater than 30 µM.

`CN(C)c1ccc(CNC(=O)Cc2c(F)ccc(NS(=O)(=O)Cc3ccccc3)c2F)cc1` came in with an IC50 against Coagulation factor VII greater than 30 µM.

Take `COc1c(NC(C)C)ccc(-c2ccccc2)c1CC(=O)NCc1ccc(C(=N)N)cc1`: the IC50 against Coagulation factor X is greater than 30 µM.

Take `CC(C)Nc1ccc(-c2cccc(N)c2)c(CC(=O)NCc2ccc(C(=N)N)cc2)c1F`: the IC50 against Coagulation factor X was greater than 30 µM.

For the molecule `N=C(N)c1ccc(CNC(=O)Cc2c(F)ccc(NS(=O)(=O)Cc3ccccc3)c2F)cc1`, the IC50 on Coagulation factor VII and on Coagulation factor X was greater than 30 µM each time.

Molecule `N=C(N)c1cccc(CNC(=O)Cc2c(F)ccc(NS(=O)(=O)Cc3ccccc3)c2F)c1` registered an IC50 at Coagulation factor VII greater than 30 µM.

As for `CN(C)c1ccc(CNC(=O)c2cc(NS(=O)(=O)Cc3ccccc3)ccc2Sc2ccccc2)cc1`, the IC50 on Coagulation factor VII and at Coagulation factor X was greater than 30 µM throughout.

Consider `N=C(N)NCCCCCNC(=O)Cc1c(F)ccc(NS(=O)(=O)Cc2ccccc2)c1F`, for which the IC50 against Coagulation factor VII and on Coagulation factor X was greater than 30 µM in each case.

`N=C(N)c1ccc(CNC(=O)c2cc(NS(=O)(=O)Cc3ccccc3)ccc2Sc2ccccc2)cc1`: in the test on Thrombin (Homo sapiens), the inhibition was determined as 22%. Further, the IC50 against Coagulation factor VII and at Coagulation factor X was greater than 30 µM each time.

Molecule `N=C(N)c1ccc(CNC(=O)Cc2c(-c3ccccc3)ccc(NCCc3ccccc3)c2O)cc1` came in with an IC50 on Coagulation factor X greater than 30 µM.

In the case of `CC(C)Nc1ccc(-c2ccccc2)c(CC(=O)NCc2ccc(C(=N)N)cc2)c1O`, the IC50 was 2.5 µM on Coagulation factor VII and greater than 30 µM on Coagulation factor X.

Molecule `N=C(N)c1ccc(CNC(=O)Cc2c(-c3cccc(N)c3)ccc(NCc3ccccc3)c2F)cc1` returned an IC50 against Coagulation factor VII of 0.5 µM.

The values are drawn from ChEMBL document CHEMBL1145113, “Synthesis and crystal structures of substituted benzenes and benzoquinones as tissue factor VIIa inhibitors” (J Med Chem, 2003).
